Values joined by “and” are separate entries in the source; they are usually repeats but may differ in a detail not shown here. Equal values may be shown once. Read-outs that look alike come from different tables or passages of the source.

The values below come from article PMC2886165 (Biochimica et biophysica acta, 2010).

The subject of one experiment is LXRs. Conditions: cited from earlier work.
Experiment [1] deals with T1, Gal4-RORγ LBD (Homo sapiens, UniProt P51449).
T1 sequence (P51449 269-508 limits assumed): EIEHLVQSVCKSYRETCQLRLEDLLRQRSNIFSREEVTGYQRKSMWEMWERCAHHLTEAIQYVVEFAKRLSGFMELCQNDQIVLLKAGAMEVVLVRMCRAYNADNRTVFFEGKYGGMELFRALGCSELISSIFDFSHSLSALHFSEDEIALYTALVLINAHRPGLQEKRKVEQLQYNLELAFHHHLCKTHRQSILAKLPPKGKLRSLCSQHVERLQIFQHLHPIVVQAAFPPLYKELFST
As to conditions: previous study; cited from earlier work.

Experiment [2] concerns the target T2, Gal4-RORα LBD (Homo sapiens, UniProt P35398).
T2 sequence (P35398 272-510 limits assumed): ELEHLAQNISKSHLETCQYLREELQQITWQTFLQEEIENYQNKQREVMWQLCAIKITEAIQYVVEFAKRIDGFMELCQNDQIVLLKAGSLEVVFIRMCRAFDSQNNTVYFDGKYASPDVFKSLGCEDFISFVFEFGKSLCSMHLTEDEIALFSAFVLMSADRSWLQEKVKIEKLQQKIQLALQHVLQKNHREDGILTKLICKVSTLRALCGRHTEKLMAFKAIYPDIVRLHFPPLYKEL
Conditions: previous study; cited from earlier work.

Another experiment has as its target T3, RORγ LBD (Homo sapiens, UniProt P51449).
T3 sequence (P51449 269-508 limits assumed): T1 sequence (P51449 269-508 limits assumed)
The experiment is classed as binding.

Experiment [3] has as its target T2, Gal4-RORα LBD. Kind of experiment: Gal4-RORα LBD cotransfection luciferase assay in HEK293 cells. The experiment is classed as cell-based. As to conditions: for effect on constitutive activity: single dose of 10 μM. In a few lines:
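Gal4-RORα LBD plasmid transfected into HEK293 cells with Lipofectamine 2000; cells plated 15 × 10^3/well 24 h earlier. […] Dual luciferase read after 24 h; four wells per point, ≥3 repeats. IC50 derived by non-linear regression; dose responses analysed by one-way ANOVA.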

The target of experiment [4] is T1, Gal4-RORγ LBD. Kind of experiment: Gal4-RORγ LBD cotransfection luciferase assay in HEK293 cells. Conditions: for effect on constitutive activity: single dose of 10 μM. The experiment is classed as cell-based.
In another experiment the target is T4, full-length RORα (Homo sapiens, UniProt P35398).
T4 sequence (P35398 1-523): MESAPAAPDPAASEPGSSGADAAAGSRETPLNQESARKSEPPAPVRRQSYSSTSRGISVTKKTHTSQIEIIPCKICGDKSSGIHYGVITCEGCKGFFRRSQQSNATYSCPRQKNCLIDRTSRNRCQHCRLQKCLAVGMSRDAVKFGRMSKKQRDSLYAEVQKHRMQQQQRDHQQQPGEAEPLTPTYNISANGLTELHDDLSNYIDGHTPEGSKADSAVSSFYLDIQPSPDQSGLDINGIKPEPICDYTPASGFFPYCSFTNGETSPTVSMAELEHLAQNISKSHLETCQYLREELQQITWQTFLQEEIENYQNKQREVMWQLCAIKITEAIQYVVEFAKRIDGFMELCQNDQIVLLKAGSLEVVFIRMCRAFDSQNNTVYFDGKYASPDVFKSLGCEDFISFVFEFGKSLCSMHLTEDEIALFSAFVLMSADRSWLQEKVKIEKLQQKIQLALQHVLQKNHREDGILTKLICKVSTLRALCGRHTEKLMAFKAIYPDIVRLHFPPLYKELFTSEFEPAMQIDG
The format is cell-based. Conditions: 10 μM, HEK293. Put shortly: (§1)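 HEK293 cells (DMEM, 10% FBS, 37 °C, 5% CO2) plated at 15 × 10^3 cells/well 24 h before transfection. Lipofectamine 2000 cotransfection of full-length receptor expression vector plus Bmal1 promoter-luciferase reporter. Vehicle or 10 μM test compound added 16 h post-transfection; dual luciferase read 24 h later. Mean ± S.E. of four wells, repeated at least three times; paired t test.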

The next experiment deals with T5, RORα (Homo sapiens, UniProt P35398).
T5 sequence (P35398 1-523): T4 sequence (P35398 1-523)
Kind of experiment: RORα cotransfection assay, G6Pase promoter luciferase reporter. As to conditions: 10 μM, HepG2 (Figure 3C legend). The format is cell-based. A general note: A reporter such as luciferase makes a cellular process visible.

Experiment [5] has as its target T6, RORα / SRC-2 on BMAL1 promoter (Homo sapiens, UniProt P35398).
T6 sequence (P35398 1-523): T4 sequence (P35398 1-523)
The format is cell-based. As to conditions: 10 μM, 24 hours, HepG2. In a few lines: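 HepG2 cells (MEM, 10% FBS, 37 °C, 5% CO2) infected with RORα adenovirus for 24 h, then given vehicle or 10 μM test compound for a further 24 h. First IP with anti-FLAG; re-IP with anti-SRC2, anti-RNA Pol II (positive control) or IgG (negative control). Bmal1 promoter amplified by PCR; band intensity averaged over three experiments.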

In experiment [6] the test system is RORα target genes (BMAL1, REV-ERBα). Description: Quantitative PCR of RORα target genes in HepG2 cells. The experiment is classed as cell-based, human. As to conditions: 10 μM. In a few lines: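 HepG2 cells treated with 10 μM test compound, with RORα-targeting siRNA or scrambled control siRNA. Total RNA extracted, reverse-transcribed and quantified by real-time PCR using human BMAL1 and REV-ERBα primers.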

In a further experiment the target is T7, full-length RORγ (Homo sapiens, UniProt P51449).
T7 sequence (P51449 1-518): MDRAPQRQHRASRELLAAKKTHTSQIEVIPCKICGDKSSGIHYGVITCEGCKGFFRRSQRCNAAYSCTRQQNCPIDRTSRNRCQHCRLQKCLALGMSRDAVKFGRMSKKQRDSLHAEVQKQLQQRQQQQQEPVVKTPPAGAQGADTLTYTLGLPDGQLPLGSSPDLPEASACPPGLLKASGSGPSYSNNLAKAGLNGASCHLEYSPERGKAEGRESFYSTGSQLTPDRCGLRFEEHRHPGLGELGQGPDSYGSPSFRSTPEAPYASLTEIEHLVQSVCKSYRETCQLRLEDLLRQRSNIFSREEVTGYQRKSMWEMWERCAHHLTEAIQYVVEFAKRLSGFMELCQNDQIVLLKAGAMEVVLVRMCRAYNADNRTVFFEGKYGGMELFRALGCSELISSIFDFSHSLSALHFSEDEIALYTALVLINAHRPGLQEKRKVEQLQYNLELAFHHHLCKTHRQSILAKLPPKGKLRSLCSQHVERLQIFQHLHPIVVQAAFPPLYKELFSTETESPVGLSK
The format is cell-based. As to conditions: 10 μM, HEK293. In a few lines:
as §1

The target of the next experiment is T8, RORα LBD (Homo sapiens, UniProt P35398).
T8 sequence (P35398 272-510 limits assumed): T2 sequence (P35398 272-510 limits assumed)
The experiment is classed as binding. As to conditions: competition with 3 nM [3H]-25-hydroxycholesterol, Cheng-Prusoff.

Turning to `CC(C)CCC[C@@H](C)[C@H]1CC[C@H]2[C@@H]3C(=O)C=C4C[C@@H](O)CC[C@]4(C)[C@H]3CC[C@]12C` [7-ketocholesterol], in the experiment with LXRs, the “affinity for the LXRs” value is “no affinity”.

Regarding `CC(C)CCC[C@@H](C)[C@H]1CC[C@H]2[C@@H]3[C@H](O)C=C4C[C@@H](O)CC[C@]4(C)[C@H]3CC[C@]12C` [7α-OHC], the “affinity for the LXRs” value in the experiment on LXRs is on record as “no affinity”.

As to `CC(C)CC[C@@H](O)[C@@H](C)[C@H]1CC[C@H]2[C@@H]3CC=C4C[C@@H](O)CC[C@]4(C)[C@H]3CC[C@]12C` [22-OHC], the “effect on activity of RORγ” value on Gal4-RORγ LBD [1] is on record as “unable to affect the activity”. Moreover, the “effect on activity of RORα” value at Gal4-RORα LBD [2] was “unable to affect the activity”.

At RORγ LBD, `C[C@H](CC[C@@H]1OC1(C)C)[C@H]1CC[C@H]2[C@@H]3CC=C4C[C@@H](O)CC[C@]4(C)[C@H]3CC[C@]12C` [24,25-epoC, 24(S),25 epoxycholesterol] yielded an inhibition constant (Ki) of 20 nM. Moreover, the “effect on constitutive activity” value is recorded as “without having any significant effect” on Gal4-RORα LBD [3] and “suppresses the activity” at Gal4-RORγ LBD [4] (HEK293). On Gal4-RORγ LBD [4], the midpoint of inhibition, the IC50, lay at 280 nM.

Turning to `CC(C)[C@H](O)CC[C@@H](C)[C@H]1CC[C@H]2[C@@H]3CC=C4C[C@@H](O)CC[C@]4(C)[C@H]3CC[C@]12C` [24R-OHC, 24R-hydroxycholesterol], the Ki on RORγ LBD is 102 nM. Further, the figures for the “effect on constitutive activity” value on Gal4-RORα LBD [3] and on Gal4-RORγ LBD [4] (HEK293) were “no effect” and “significant decrease in the constitutive activity”, respectively. Also, the IC50 against Gal4-RORγ LBD [4] was 90 nM.

Regarding `CC(C)[C@@H](O)CC[C@@H](C)[C@H]1CC[C@H]2[C@@H]3CC=C4C[C@@H](O)CC[C@]4(C)[C@H]3CC[C@]12C` [24S-OHC, 24S-hydroxycholesterol], the Ki is ~25 nM and 25 nM on RORγ LBD (competition with 3 nM [3H]-25-hydroxycholesterol, Cheng-Prusoff); 27 nM on RORα LBD. Also, the “reduction of transcriptional activity” value is on record as 30 to 40% at Gal4-RORα LBD [3] (10 μM) and 30 to 40% on Gal4-RORγ LBD [4] (10 μM, HEK293). For the same compound, the Maximal suppression is recorded as roughly 30% at Gal4-RORα LBD [3] (dose-response) and roughly 30% at Gal4-RORγ LBD [4] (dose-response, HEK293). Further, the IC50 was found to be 620 nM on Gal4-RORα LBD [3] (read-out: IC50 (suppression of transcriptional activity), dose-response) and 1300 nM at Gal4-RORγ LBD [4] (read-out: IC50 (suppression of transcriptional activity), dose-response, HEK293). Moreover, the “suppression of Bmal1 driven reporter gene expression” value at full-length RORα and at full-length RORγ was 20-40% throughout. Besides, at RORα, the “suppression of G6Pase promoter reporter expression” value was “approximately 30%”. Further, in experiment [5], the “reduction of SRC-2 recruited versus DMSO control” value is roughly 50%. In addition, the “decrease of BMAL1 mRNA expression” value in [6] was determined as 38%. Besides, the “decrease of REV-ERBα mRNA expression” value in experiment [6] is 33%.

With `C[C@H](CCCC(C)(C)O)[C@H]1CC[C@H]2[C@@H]3CC=C4C[C@@H](O)CC[C@]4(C)[C@H]3CC[C@]12C` [25-OHC, 25-hydroxycholesterol], the “effect on activity of RORα” value on Gal4-RORα LBD [2] was “unable to affect the activity”.

For the compound `C[C@@H](CO)CCC[C@@H](C)[C@H]1CC[C@H]2[C@@H]3CC=C4C[C@@H](O)CC[C@]4(C)[C@H]3CC[C@]12C` [27-OHC], the “effect on activity of RORγ” value at Gal4-RORγ LBD [1] is reported as “unable to affect the activity”. The “effect on activity of RORα” value at Gal4-RORα LBD [2] was “unable to affect the activity”.

Usually Ki stands for a measure of affinity in units of concentration, obtained from inhibition or displacement. High values mean weaker binding, low ones tighter binding. The IC50 is the concentration at which inhibition is half-maximal.
